# Experimental data as given in the M2OR odorant receptor database.
# Molecular target: T1, OR2W1 (Homo sapiens) (UniProt Q9Y3N9)
# T1 sequence (whole entry): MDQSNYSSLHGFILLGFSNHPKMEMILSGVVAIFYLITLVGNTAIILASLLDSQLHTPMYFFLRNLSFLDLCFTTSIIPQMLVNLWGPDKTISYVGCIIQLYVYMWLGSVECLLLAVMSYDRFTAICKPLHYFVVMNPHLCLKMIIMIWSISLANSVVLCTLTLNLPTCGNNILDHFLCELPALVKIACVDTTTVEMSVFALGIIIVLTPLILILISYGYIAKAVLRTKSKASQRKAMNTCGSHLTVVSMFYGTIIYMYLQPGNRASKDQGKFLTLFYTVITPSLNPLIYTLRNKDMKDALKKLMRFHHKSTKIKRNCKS
# Settings: stereoisomer not certain
# Summary of the method: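 Each receptor–molecule pair is labelled responsive or non-responsive (inactive) according to whether the original authors judged the measured signal statistically different from baseline. The data were taken from the main text and supplementary material of published papers and checked for typos and inconsistencies. Assay methods differed by source, with transient luciferase assays in mammalian cell lines being common.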
# 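Also: active if original authors judged signal statistically different from baseline.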
row,Structure (SMILES),odorant receptor agonist call
1,Cc1c[nH]c2ccccc12,inactive
2,CCC(=O)C(C)=O,inactive
3,CCCCC(CC)CCC(=O)O (stereo not given),inactive
4,CC=CC(=O)C1=C(C)C=CCC1(C)C,inactive
5,CCC=CCC=O,inactive
6,CCC(C)C=O (stereo not given),inactive
7,CCCCC(C)=O,active
8,C=CCSC,inactive
9,CCc1ncc(C)nc1CC,inactive
10,O=C1CCOc2ccccc21,active
11,CCC(=O)C(=O)CC,active
12,COC(=O)C(C)C,inactive
13,O=C1Cc2ccccc2O1,inactive
14,CCOC(C)=O,inactive
15,COc1ccc2ccc(=O)oc2c1,inactive
16,CCCCCCCC1CCCC(=O)O1 (stereo not given),inactive
17,CC(C)CO,inactive
18,CSCSC,inactive

row,Structure (SMILES),odorant receptor agonist call
1,CCCC(C)=O,inactive
2,CCCCCOC(=O)CCCCC,inactive
3,CCC=O,inactive
4,CCC(S)C(C)=O (stereo not given),inactive
5,CCCCCCCCCS,active
6,COc1nccnc1CC(C)C,inactive
7,CC(=O)CC(C)(C)S,inactive
8,CC(=O)OCc1ccccc1,active
9,Cc1ccc(O)cc1,inactive
10,CSCCC=O,inactive
11,CCOC(C)OCC,inactive
12,CCCCC(=O)CC(C)=O,active
13,CC(=O)OCC=C(C)C,active
14,CCCCCCCCC1CCC(=O)O1 (stereo not given),inactive
15,C=Cc1ccc(O)c(OC)c1,inactive
16,CCCCCCCCCC(=O)[O-].[H+],inactive
17,CCCCOC(=O)C(C)OC(=O)CCC (stereo not given),inactive
